We go through 17 compounds from ChEMBL document CHEMBL3286113, “New potent antibacterial oxazolidinone (MRX-I) with an improved class safety profile” (J Med Chem, 2014).

Test [1] concerns Staphylococcus aureus. In words: Antibacterial activity against Staphylococcus aureus by agar dilution method. The test is classed as functional. Put shortly:
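MIC determined by agar dilution across S. aureus/MRSA isolates; MIC90 is the concentration inhibiting 90% of strains tested.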
On the technique in general: In agar dilution, organisms are placed on agar that contains the substance at set levels.

For test [2], the target named is T1, Amine oxidase [flavin-containing] A (Homo sapiens, UniProt P21397).
T1 sequence (P21397 whole entry): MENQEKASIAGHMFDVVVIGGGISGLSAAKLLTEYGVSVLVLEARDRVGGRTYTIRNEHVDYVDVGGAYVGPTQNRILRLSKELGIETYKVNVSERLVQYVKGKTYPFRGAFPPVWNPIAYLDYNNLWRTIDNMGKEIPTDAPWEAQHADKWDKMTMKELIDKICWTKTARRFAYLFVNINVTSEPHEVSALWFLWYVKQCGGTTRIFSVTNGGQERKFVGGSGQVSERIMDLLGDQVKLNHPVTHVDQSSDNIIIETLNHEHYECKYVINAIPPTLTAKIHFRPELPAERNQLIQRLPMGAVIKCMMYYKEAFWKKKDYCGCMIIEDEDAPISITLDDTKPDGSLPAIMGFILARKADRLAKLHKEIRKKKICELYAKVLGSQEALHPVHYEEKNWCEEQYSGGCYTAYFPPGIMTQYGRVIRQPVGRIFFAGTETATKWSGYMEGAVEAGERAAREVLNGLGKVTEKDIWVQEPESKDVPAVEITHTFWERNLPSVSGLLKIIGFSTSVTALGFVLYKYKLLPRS
In words: Inhibition of human recombinant MAO-A expressed in yeast after 1 hr by luciferin-based luminescence assay.

Test [3] concerns Staphylococcus aureus. In words: Antibacterial activity against Staphylococcus aureus in po dosed mouse septicemia model. The test is classed as functional.
Test [4] concerns Staphylococcus aureus. In words: Antibacterial activity against methicillin-resistant Staphylococcus aureus SAU1009. The test is classed as functional. The essentials:
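MIC against MRSA strain SAU1009.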

Test [5] deals with Staphylococcus aureus. In words: Antibacterial activity against Staphylococcus aureus. Type of test: functional.
The test system of test [6] is Staphylococcus aureus. In words: Antibacterial activity against methicillin-resistant Staphylococcus aureus. The test is classed as functional.
The nature of test [7]: Myelosuppression activity against human CD34-positive blood stem/progenitor cells assessed as growth inhibition after 9 to 10 days by CellTiter-Glo luminescent assay. In general terms: Cellular ATP, detected with luciferase, serves as a proxy for viable cell number.
The subject of test [8] is Staphylococcus aureus. In words: Antibacterial activity against Staphylococcus aureus UC9213. The test is classed as functional.
The subject of test [9] is Enterococcus faecium. In words: Bacteriostatic activity against vancomycin-resistant Enterococcus faecium. Type of test: functional.
The next test has as its system Enterococcus faecalis. In words: Bacteriostatic activity against vancomycin-sensitive Enterococcus faecalis. Type of test: functional.
In test [10] the test system is Enterococcus faecium. In words: Bacteriostatic activity against vancomycin-sensitive Enterococcus faecium. The test is classed as functional.
The subject of a further test is Enterococcus. In words: Bacteriostatic activity against vancomycin-sensitive Enterococcus. The test is classed as functional.

Converted amounts (≈) assume the structure as drawn.

A word on the MIC90: it is the lowest concentration that inhibits either 90% of growth or 90% of the strains tested, depending on the study. Read a low MIC90 as higher susceptibility. Turning to `CC(=O)NC[C@H]1CN(c2cc(F)c(N3CCOCC3)c(F)c2F)C(=O)O1`, in the test on Staphylococcus aureus [1], the MIC90 came to 4 µg/mL (≈ 10.7 µM).

The term IC50 denotes the concentration needed to halve the response being measured. The ED50 is the dose that gives a 50% effect, or the effect in half of the subjects. Higher therefore signals weaker potency. In general, MIC refers to the smallest concentration in the dilution series that meets the test's criterion for growth inhibition. Lower therefore signals a more susceptible organism. For the compound `O=C1C=CN(c2c(F)cc(N3C[C@H](Cn4ccnn4)OC3=O)c(F)c2F)CC1`, the IC50 in test [2] was greater than 254 µM. In addition, in the test with Staphylococcus aureus [3], the ED50 came to 10 mg/kg. Besides, in the test with Staphylococcus aureus [4], the MIC worked out at 1 µg/mL (≈ 2.54 µM).

In the test on Staphylococcus aureus [5], `CC(=O)NC[C@H]1CN(c2ccc(C(C)=O)cc2F)C(=O)O1` returned an MIC of 32 µg/mL (≈ 109 µM).

`CC(=O)NC[C@H]1CN(c2ccc(C(C)=O)cc2)C(=O)O1` [DUP-721] displayed an MIC against Staphylococcus aureus [5] of 0.5 µg/mL (≈ 1.81 µM).

Turning to `Cn1nnc(-c2ccc(-c3ccc(N4C[C@H](COP(=O)(O)O)OC4=O)cc3F)cn2)n1` [TEDIZOLID PHOSPHATE], the IC50 was 4 µM in [2] and 0.2 µg/mL in [7]. In addition, the MIC90 against Staphylococcus aureus [6] was 0.5 µg/mL.

On to `Cn1nnc(-c2ccc(-c3ccc(N4C[C@H](CO)OC4=O)c(F)c3F)cn2)n1`, for which inhibition of growth with Staphylococcus aureus [4] (MIC) required 1 µg/mL (≈ 2.58 µM).

Turning to `CC(=O)NC[C@H]1CN(c2ccc(N3C=CC(=O)CC3)c(F)c2F)C(=O)O1`, the IC50 in test [2] was greater than 274 µM. This compound registered an ED50 with Staphylococcus aureus [3] of 15.9 mg/kg. This compound also came in with an MIC in the test on Staphylococcus aureus [4] of 1 µg/mL (≈ 2.74 µM).

As for `O=C1C=CN(c2ccc(N3C[C@H](COc4ccon4)OC3=O)c(F)c2F)CC1`, the ED50 in the test with Staphylococcus aureus [3] is greater than 20 mg/kg. In the test on Staphylococcus aureus [4], this compound showed an MIC of 4 µg/mL (≈ 10.2 µM).

In the case of `CC(=O)NC[C@H]1CN(c2ccc(N3C=CC(=O)CC3)c(F)c2)C(=O)O1`, the MIC with Staphylococcus aureus [8] amounted to 0.5 µg/mL (≈ 1.44 µM). The IC50 in [2] was 10.9 µM. In the test on Staphylococcus aureus [3], this compound registered an ED50 of 10 mg/kg.

On to `COC(=O)NC[C@H]1CN(c2cc(F)c(N3C=CC(=O)CC3)c(F)c2F)C(=O)O1`, for which the IC50 in test [2] was 61.1 µM. Also, in the test with Staphylococcus aureus [3], it took a dose of 6.3 mg/kg to reach the 50% effect level (ED50). The compound further registered an MIC with Staphylococcus aureus [4] of 2 µg/mL (≈ 5.01 µM).

In the test on Staphylococcus aureus [4], `O=C1O[C@@H](CO)CN1c1ccc(-c2ccc(N3CCOC3=O)nc2)c(F)c1` had an MIC of 0.125 µg/mL (≈ 0.335 µM).

The compound `O=C1OCCN1c1ccc(-c2ccc(N3C[C@H](CO)OC3=O)c(F)c2F)cn1` yielded an MIC against Staphylococcus aureus [4] of 0.5 µg/mL (≈ 1.28 µM).

`N#Cc1ccc(-c2ccc(N3C[C@H](CO)OC3=O)cc2F)cn1` gave an MIC with Staphylococcus aureus [4] of 0.25 µg/mL (≈ 0.798 µM).

The compound `Cn1nnc(-c2ccc(-c3ccc(N4C[C@H](CO)OC4=O)cc3F)cn2)n1` [TEDIZOLID] returned an MIC with Staphylococcus aureus [4] of 0.25 µg/mL (≈ 0.675 µM).

Broadly, the MIC50 is the lowest concentration that inhibits either 50% of growth or 50% of the strains tested, depending on the study. For `CN[C@H](CC(C)C)C(=O)N[C@H]1C(=O)N[C@@H](CC(N)=O)C(=O)N[C@H]2C(=O)N[C@H]3C(=O)N[C@H](C(=O)N[C@H](C(=O)O)c4cc(O)cc(O)c4-c4cc3ccc4O)[C@H](O)c3ccc(c(Cl)c3)Oc3cc2cc(c3O[C@@H]2O[C@H](CO)[C@@H](O)[C@H](O)[C@H]2O[C@H]2C[C@](C)(N)[C@H](O)[C@H](C)O2)Oc2ccc(cc2Cl)[C@H]1O` [VANCOMYCIN], the MIC50 against Enterococcus faecium [9] is greater than 128 µg/mL; in the test on Enterococcus faecalis, 0.5 µg/mL (≈ 0.345 µM); in the test with Enterococcus faecium [10] it was 0.5 µg/mL (≈ 0.345 µM); against Enterococcus, 0.5 µg/mL (≈ 0.345 µM). Besides, the MIC90 was greater than 128 µg/mL in the test with Enterococcus faecium [9], 1 µg/mL (≈ 0.69 µM) against Enterococcus faecalis, 0.5 µg/mL (≈ 0.345 µM) against Enterococcus faecium [10] and 2 µg/mL (≈ 1.38 µM) with Enterococcus.

`N#Cc1ccc(-c2ccc(N3C[C@H](CO)OC3=O)c(F)c2F)cn1` showed an MIC against Staphylococcus aureus [4] of 1 µg/mL (≈ 3.02 µM).

For `CC(=O)NC[C@H]1CN(c2cc(F)c(N3C=CC(=O)CC3)c(F)c2F)C(=O)O1`, the ED50 in the test on Staphylococcus aureus [3] was greater than 20 mg/kg. Moreover, in the test with Staphylococcus aureus [4], the MIC was found to be 2 µg/mL (≈ 5.22 µM).
